Only a selection was taken, and hits are over-represented in it overall.
IDH1 R132H inh: inhibitors of IDH1 R132H reductase, primary screen, biochemical, plate reader, single point; inhibition, % at 10 µM; hit rate 0.18% among 70,000; Isocitrate dehydrogenase [NADP] cytoplasmic (Homo sapiens), O75874; AID 624101, 2012; diaphorase/resazurin fluorescence, 60 min; in the data active means inhibition above about 34%; inconclusive means no clear call, values can overlap the other calls; inactive means below about 11%
Target sequence (O75874 whole entry R132H): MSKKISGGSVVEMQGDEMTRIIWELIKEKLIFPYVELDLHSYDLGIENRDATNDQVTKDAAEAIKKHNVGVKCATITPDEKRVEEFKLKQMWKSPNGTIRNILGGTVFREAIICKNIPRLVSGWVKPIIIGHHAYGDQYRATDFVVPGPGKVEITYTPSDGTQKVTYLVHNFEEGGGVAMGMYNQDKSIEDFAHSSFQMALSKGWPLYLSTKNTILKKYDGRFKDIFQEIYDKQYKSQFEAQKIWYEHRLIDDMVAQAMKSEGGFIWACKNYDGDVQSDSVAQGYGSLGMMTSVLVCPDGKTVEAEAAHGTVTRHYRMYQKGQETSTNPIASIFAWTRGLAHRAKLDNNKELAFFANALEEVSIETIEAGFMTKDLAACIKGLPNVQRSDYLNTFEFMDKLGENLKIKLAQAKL
GASC1 inh: inhibitors of GASC-1 (KDM4C) histone demethylase, primary screen, biochemical, single concentration HTS. hit rate 0.15% among 96,000. inhibition, % at 12.5 µM. GST-KDM4C 2-372, H3K9me3 peptide, LANCE TR-FRET. Lysine-specific demethylase 4C (Homo sapiens), Q9H3R0;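 active means mean replicate inhibition above about 25%, with at least 55% of replicates also reaching it, limit read from the data, passing the limit was not always enough; inconclusive means only one of those two conditions met; inactive means neither condition met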
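Assay system: GST-GASC-1 enzyme fragment 2-372 | Amount: 10 nM enzyme | Medium: HEPES buffer, pH 7.5, plus ascorbate | Reagent: H3K9me3 peptide substrate, Fe(II), 2-oxoglutarate | Doses: Single-point compound screen | Incubation: 30 min demethylation and 1 h detection at room temperature | Measured by: LANCE TR-FRET, excitation 340 nm, emissions 618 and 671 nm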
T cruzi growth-1: T. cruzi intracellular proliferation inhibitors, primary screen, cell-based, beta-gal Tulahuen parasites, NIH3T3 host, luminescence; T. cruzi beta-gal in NIH3T3, GalScreen luminescence, 90 h; inhibition, % at 8.34 µM; hit rate 5.9% among 77,000;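 active means mean inhibition above about 93%, with at least 55% of replicates each passing it, limit read from the data, passing the limit was not always enough; inconclusive means only one of those two conditions holds; inactive means neither condition holds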
T cruzi growth-2: T. cruzi intracellular proliferation inhibitors, confirmation, cell-based, NIH3T3 host, beta-gal parasite, luminescence, cherry-pick | inhibition, % at 8.35 µM | AID 651739, 2012 | T. cruzi beta-gal in NIH3T3, GalScreen luminescence, 90 h | shares compounds with T cruzi growth-1 | hit rate 72% among 5,600;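 active means mean replicate inhibition above about 95% and at least 55% of replicates individually reaching it, limit read from the data; inconclusive means only one of the two criteria is met; inactive means neither criterion is met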
T cruzi growth-3: inhibitors of intracellular T. cruzi replication, confirmation, NIH3T3 host cells, beta-gal parasites, cherry-pick, set 2 | shares compounds with T cruzi growth-1 | T. cruzi beta-gal in NIH3T3, GalScreen luminescence, 90 h | inhibition, % at 2.09 µM | hit rate 21% among 5,600;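 active means mean inhibition above about 95%, with at least 55% of replicates also reaching it, limit read from the data; inconclusive means meets just one of the two conditions; inactive means meets neither condition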
NIH3T3 tox: cytotoxicity in mouse NIH/3T3 fibroblasts, confirmation, cytotoxicity control for T. cruzi proliferation inhibitor project, cell-based, cherry-pick, single point. NIH/3T3 viability, CellTiter-Glo ATP luminescence, 90 h. hit rate 14% among 5,600. shares compounds with T cruzi growth-1. cytotoxicity (signal decrease), % at 8.35 µM;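 active means mean signal decrease across replicates above about 35% based on untreated-well scatter, with enough replicates individually passing, limit read from the data; inconclusive means no rule stated though some were filed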
NIH3T3 tox 2: NIH/3T3 fibroblast cytotoxicity, confirmation, cytotoxicity control, cell-based, cherry-pick, single point, set 2; shares compounds with T cruzi growth-1; NIH/3T3 viability, CellTiter-Glo ATP luminescence, 90 h; inhibition, % at 24.9 µM; hit rate 56% among 5,600;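 active means mean loss of cell viability signal at or above a set limit, and enough replicates individually reaching it; inconclusive means meets only the mean limit or only the replicate share; inactive means meets neither condition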
Hits are given with their value; i = inactive; ? = inconclusive; nt = no result given.

SMILES | IDH1 R132H inh | GASC1 inh | T cruzi growth-1 | T cruzi growth-2 | T cruzi growth-3 | NIH3T3 tox | NIH3T3 tox 2
OC[C@H]1[C@@H](c2ccc(-c3ccccc3)cc2)[C@@H]2CN(CCC(F)(F)F)CCCCN12 | nt | i | i | nt | nt | nt | nt
COc1ccc(S(=O)(=O)Nc2cccc3c2O[C@@H](CN(C)Cc2ccc(C(=O)O)cc2)[C@@H](C)CN([C@H](C)CO)C3=O)cc1 | i | i | 101 | i | i | i | i
CCOc1ccc(-n2c(SCC(=O)Nc3ccc(Cl)cc3)nc3ccccc3c2=O)cc1 | i | nt | nt | nt | nt | nt | nt
CCC(=O)N[C@H]1CC[C@H](CCn2cc(CN(C)C)nn2)O[C@@H]1CO | i | i | nt | nt | nt | nt | nt
COc1cccc(S(=O)(=O)Nc2ccc3c(c2)[C@H]2C[C@H](CC(=O)NCc4ccc(Cl)cc4)O[C@@H](CO)[C@H]2O3)c1 | i | i | 146 | 108 | i | i | i
COc1ccc(CNC(=O)CCn2c(=O)c3sccc3n(Cc3cc(C)ccc3C)c2=O)cc1 | i | nt | nt | nt | nt | nt | nt
CO[C@H]1CN(C)C(=O)c2cc(NC(=O)Nc3cccc(F)c3)ccc2OC[C@@H](C)N(C(C)=O)C[C@H]1C | i | i | i | nt | nt | nt | nt
CN(C)CCCN1C(=O)C(=O)C(C(=O)c2cccs2)C1c1ccco1 (stereo unspecified) | i | nt | nt | nt | nt | nt | nt
O=C(Nc1cc(Cl)cc(Cl)c1)N[C@@H]1CC[C@@H](CCNS(=O)(=O)c2cccc(F)c2)O[C@@H]1CO | i | i | 147 | 104 | i | i | 65
COC(=O)CCCCCCC(=O)N/N=C/c1ccc2ccccc2n1 | i | nt | nt | nt | nt | nt | nt
C[C@H](CO)N1C[C@H](C)[C@H](CN(C)Cc2ccc3c(c2)OCO3)OCCCC[C@H](C)Oc2ccc(NC(=O)Nc3ccc(C(F)(F)F)cc3)cc2C1=O | nt | i | ? | 104.2 | 112.6 | 123.5 | 103.7
CC(C)CC#Cc1ccc2c(c1)O[C@@H](CN(C)C(=O)c1ccccc1)[C@@H](C)CN([C@@H](C)CO)S2(=O)=O | i | i | 120 | 102 | i | i | 103
CCC(=O)Nc1ccc2c(c1)C(=O)N(C)C[C@@H](OC)[C@H](C)CN(CC1CC1)[C@@H](C)CO2 | i | i | nt | nt | nt | nt | nt
C[C@@H]1CN([C@@H](C)CO)S(=O)(=O)c2ccc(C#CCN(C)C)cc2O[C@H]1CN(C)S(=O)(=O)c1cccc(F)c1 | i | i | nt | nt | nt | nt | nt
C[C@H]1CN([C@@H](C)CO)C(=O)CCCn2cc(nn2)CO[C@H]1CN(C)C(=O)Nc1ccccc1 | i | i | i | nt | nt | nt | nt
CC(=O)c1cccc(NC(=O)Cn2nc([N+](=O)[O-])c(Br)c2C)c1 | i | nt | nt | nt | nt | nt | nt
C[C@@H]1CN([C@@H](C)CO)C(=O)Cc2cc(NC(=O)c3ccncc3)ccc2O[C@H]1CN(C)Cc1ccncc1 | i | i | i | nt | nt | nt | nt
C[C@@H]1CCCCO[C@H](CN(C)Cc2ccc(C(=O)O)cc2)[C@@H](C)CN([C@H](C)CO)C(=O)c2cc(NC(=O)C3CCCCC3)ccc2O1 | i | i | i | nt | nt | nt | nt
C[C@@H]1CCCCO[C@H](CN(C)C(=O)Nc2ccccc2)[C@H](C)CN([C@H](C)CO)C(=O)c2cc(NS(=O)(=O)c3ccc(Cl)cc3)ccc2O1 | i | i | nt | nt | nt | nt | nt
